Measurements: ChEMBL document CHEMBL1156138, “Identification of novel agonists of the integrin CD11b/CD18” (Bioorg Med Chem Lett, 2009)

What was measured:
[1] = target: Integrin alpha-M/beta-2 (Homo sapiens, UniProt P05107+P11215); assay: Agonist activity at CD11b/CD18 expressed in K562 cells assessed as increase in cell adhesion to fibrinogen; format: functional, cell-based
In short: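 K562 cells stably transfected with wild-type CD11b/CD18 were tested for compound-induced adhesion to immobilized fibrinogen. The assay was a no-wash cell-adhesion format in TBS containing 1 mM each Ca2+ and Mg2+. Compounds were tested over a range of concentrations. EC50 was taken as the concentration giving a 50% increase in cell adhesion.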

[2] = Selectivity ratio for CD11b/CD18 over CD11a/CD18

Sequence of Integrin alpha-M/beta-2 (P05107 23-769 limits assumed, other chains not shown): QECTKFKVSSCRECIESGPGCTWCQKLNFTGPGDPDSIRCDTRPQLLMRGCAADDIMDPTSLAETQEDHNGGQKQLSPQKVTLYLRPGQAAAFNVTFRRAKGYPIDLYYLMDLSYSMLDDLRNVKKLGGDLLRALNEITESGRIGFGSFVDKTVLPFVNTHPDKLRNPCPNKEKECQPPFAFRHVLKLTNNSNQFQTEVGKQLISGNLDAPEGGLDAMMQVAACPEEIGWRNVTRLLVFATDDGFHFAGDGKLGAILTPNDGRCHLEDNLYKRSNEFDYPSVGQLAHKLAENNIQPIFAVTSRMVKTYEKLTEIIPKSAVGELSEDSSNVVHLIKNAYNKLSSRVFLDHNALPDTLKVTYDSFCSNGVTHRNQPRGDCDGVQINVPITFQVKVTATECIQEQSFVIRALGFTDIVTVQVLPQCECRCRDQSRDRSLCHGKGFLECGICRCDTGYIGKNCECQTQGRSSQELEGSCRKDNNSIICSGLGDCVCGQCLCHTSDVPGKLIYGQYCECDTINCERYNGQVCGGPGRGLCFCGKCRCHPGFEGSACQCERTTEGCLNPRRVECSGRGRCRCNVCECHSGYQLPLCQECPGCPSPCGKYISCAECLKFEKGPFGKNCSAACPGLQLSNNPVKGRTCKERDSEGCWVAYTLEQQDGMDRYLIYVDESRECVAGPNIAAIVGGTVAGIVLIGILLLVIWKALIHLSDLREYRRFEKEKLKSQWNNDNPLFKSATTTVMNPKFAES

EC50 ([1]; k562)	EC50 ([1]; read-out: EC50) [µM]	SMILES	also measured
Not Active	–	NS(=O)(=O)c1ccc(N2C(=O)S/C(=C\c3ccc(Cc4ccccc4)o3)C2=O)cc1	–
Not Active	–	CCCN1C(=O)S/C(=C\c2ccc(-c3ccc(Cl)cc3Cl)o2)C1=O	–
Not Active	–	COC(=O)C(C)N1C(=O)S/C(=C\c2ccc(-c3ccc(Cl)cc3Cl)o2)C1=O (configuration not stated)	–
–	35.6	O=C(CN1C(=O)S/C(=C\c2ccc(-c3ccc(Cl)cc3Cl)o2)C1=O)c1ccccc1	–
–	13.6	CCOC(=O)CN1C(=O)S/C(=C\c2ccc(-c3ccc(Cl)cc3Cl)o2)C1=O	Ratio [2]: 2
–	> 50	O=C1S/C(=C\c2ccc(-c3ccc(Cl)cc3Cl)o2)C(=O)N1c1ccccc1	–
Not Active	–	O=C(CN1C(=O)S/C(=C\c2ccc(-c3ccc(Cl)cc3Cl)o2)C1=O)Nc1ccccc1F	–

More lines, now with the values behind:

SMILES	EC50 ([1]; k562)	EC50 ([1]; read-out: EC50) [µM]	also measured
CCOC(=O)CN1C(=O)S/C(=C\c2ccc(N3CCOCC3)o2)C1=O	Not Active	–	–
CCOC(=O)CN1C(=O)S/C(=C\c2ccc(-c3ccccc3)o2)C1=O	–	10.5	–
CCOC(=O)CN1C(=O)S/C(=C\c2ccc(-c3cc(C(=O)O)ccc3Cl)o2)C1=O	–	40.9	–
Cc1ccc(/C=C2\SC(=O)N(C)C2=O)o1	Not Active	–	–
Cc1ccc(C(=O)CN2C(=O)S/C(=C\c3ccc(-c4ccc(Cl)cc4)o3)C2=O)cc1	–	> 50	–
CCOC(=O)CN1C(=O)S/C(=C\c2ccc(-c3ccc(Cl)c(C(=O)O)c3)o2)C1=O	–	> 50	–
Cc1cccc(NC(=O)CN2C(=O)S/C(=C\c3ccc(-c4ccccc4)o3)C2=O)c1	–	22.3	–
COC(=O)CN1C(=O)S/C(=C\c2ccc(-c3ccc(C(=O)O)cc3)o2)C1=O	Not Active	–	–
CCOC(=O)CN1C(=O)S/C(=C\c2ccc(N3CCCC3)o2)C1=O	–	23.2	–
Cc1cccc(NC(=O)CN2C(=O)/C(=C/c3ccc(Cc4ccco4)o3)SC2=S)c1	–	18	–
CCOC(=O)CN1C(=O)S/C(=C\c2ccc(-c3ccc(C)cc3Br)o2)C1=O	–	18.6	–
COC(=O)CN1C(=O)S/C(=C\c2ccc(Sc3ccccc3)o2)C1=O	Not Active	–	–
CCOC(=O)CN1C(=O)S/C(=C\c2ccc(-c3ccc(Br)cc3)o2)C1=O	–	40.4	–
CCOC(=O)CN1C(=O)S/C(=C\c2ccc(-c3ccc(C(=O)O)cc3C)o2)C1=O	Not Active	–	–
